Laboratory results from ChEMBL document CHEMBL3351525, “Synthesis of tripeptides containing D-Trp substituted at the indole ring, assessment of opioid receptor binding and in vivo central antinociception” (J Med Chem, 2014).
Calls of active or inactive are those of the source. Where a SMILES comes first, the peptide text is derived from it. [ ]: non-standard residue; d: D form.

Tests used:
[1] = target: Kappa-type opioid receptor (Homo sapiens, UniProt P41145); test: Displacement of [3H]U69593 from human kappa opioid receptor expressed in HEK293 cells by scintillation counting; type: cell-based
[2] = target: Delta-type opioid receptor (Homo sapiens, UniProt P41143); test: Displacement of [3H]diprenorphine from human delta opioid receptor expressed in HEK293 cells by scintillation counting; type: cell-based
Mu-type opioid receptor = Mu-type opioid receptor (Homo sapiens, UniProt P35372); test: Displacement of [3H]DAMGO from human mu opioid receptor expressed in HEK293 cells by scintillation counting; type: cell-based
Mus musculus [3] = test: Toxicity in icv dosed CD-1 mouse assessed as circling behavior; type: organism-based; conditions: in vivo, icv_or_intrathecal
Mus musculus [4] = test: Toxicity in icv dosed CD-1 mouse assessed as grooming; type: organism-based; conditions: in vivo, icv_or_intrathecal
Mus musculus [5] = test: Toxicity in icv dosed CD-1 mouse assessed as straub tail; type: organism-based; conditions: in vivo, icv_or_intrathecal
[6] = Stability in mouse serum assessed as drug degradation after 3 hrs incubation; type: ADME; conditions: read-out: Drug degradation
Outline: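 Peptide incubated in mouse serum for 3 h; degradation assessed.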

Mus musculus [7] = test: Antinociceptive activity in CD-1 mouse assessed as increase in tail-flick latency period at 20 mg/kg, ip at 15 mins by tail flick test; type: functional; conditions: for MPE: route intraperitoneal
Mus musculus [8] = test: Toxicity in icv dosed CD-1 mouse assessed as locomotor activity; type: organism-based; conditions: in vivo, icv_or_intrathecal
Mus musculus [9] = test: Antinociceptive activity in CD-1 mouse assessed as increase in tail-flick latency period at 20 mg/kg, ip at 30 mins by tail flick test; type: functional; conditions: for MPE: route intraperitoneal
Mus musculus [10] = test: Antinociceptive activity in CD-1 mouse assessed as increase in tail-flick latency period at 2.5 microg, icv at 10 mins by tail flick test; type: functional
Mus musculus [11] = test: Antinociceptive activity in CD-1 mouse assessed as increase in tail-flick latency period at 40 mg/kg, ip at 30 mins by tail flick test; type: functional; conditions: route intraperitoneal
Mus musculus [12] = test: Antinociceptive activity in icv dosed CD-1 mouse assessed as increase in tail-flick latency period at 10 mins by tail flick test; type: functional, organism-based
Outline: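 Hot-water (52 ± 0.5 °C) tail-immersion test after icv injection at 2.5, 5 or 10 μg/mouse, compared with vehicle. Withdrawal latency measured with a 10 s cutoff. Response expressed as % maximal possible effect (MPE%).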

Mus musculus [13] = test: Antinociceptive activity in ip dosed CD-1 mouse assessed as increase in tail-flick latency period at 30 mins by tail flick test; type: functional, organism-based
Outline: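 Tail immersed in 52 ± 0.5 °C water; withdrawal latency measured. Pre-treatment control latency recorded; mice not flicking within 5 s excluded. Vehicle or peptide given ip at 10, 20 or 40 mg/kg. Latency read at 5, 15, 30, 45 and 60 min post-dose, 10 s cutoff. Response expressed as % maximal possible effect (MPE%).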

Mus musculus [14] = test: Antinociceptive activity in CD-1 mouse assessed as increase in tail-flick latency period at 10 microg, icv at 10 mins by tail flick test; type: functional
Mus musculus [15] = test: Antinociceptive activity in CD-1 mouse assessed as increase in tail-flick latency period at 5 microg, icv at 10 mins by tail flick test; type: functional

Chain of Delta-type opioid receptor (P41143 whole entry): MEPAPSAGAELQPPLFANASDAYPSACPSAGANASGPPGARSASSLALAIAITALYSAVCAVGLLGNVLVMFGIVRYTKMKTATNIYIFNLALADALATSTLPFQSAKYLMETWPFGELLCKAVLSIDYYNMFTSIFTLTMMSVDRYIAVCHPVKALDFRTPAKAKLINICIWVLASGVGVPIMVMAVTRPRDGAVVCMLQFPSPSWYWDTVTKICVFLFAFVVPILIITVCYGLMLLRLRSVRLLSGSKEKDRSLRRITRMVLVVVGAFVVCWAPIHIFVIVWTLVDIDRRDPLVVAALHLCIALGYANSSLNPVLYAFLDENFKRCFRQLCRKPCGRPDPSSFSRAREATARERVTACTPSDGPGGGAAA
Chain of Kappa-type opioid receptor (P41145 whole entry): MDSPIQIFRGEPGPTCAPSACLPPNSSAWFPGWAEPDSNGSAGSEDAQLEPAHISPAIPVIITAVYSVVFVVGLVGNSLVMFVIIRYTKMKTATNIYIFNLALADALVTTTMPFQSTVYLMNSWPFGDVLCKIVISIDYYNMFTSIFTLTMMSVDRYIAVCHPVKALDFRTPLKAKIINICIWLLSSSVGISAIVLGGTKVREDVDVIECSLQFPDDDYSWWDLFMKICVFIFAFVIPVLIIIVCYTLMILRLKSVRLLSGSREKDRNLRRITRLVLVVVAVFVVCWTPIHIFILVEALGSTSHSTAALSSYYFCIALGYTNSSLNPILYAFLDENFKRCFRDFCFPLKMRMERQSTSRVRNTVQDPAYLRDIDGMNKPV
Chain of Mu-type opioid receptor (P35372 whole entry): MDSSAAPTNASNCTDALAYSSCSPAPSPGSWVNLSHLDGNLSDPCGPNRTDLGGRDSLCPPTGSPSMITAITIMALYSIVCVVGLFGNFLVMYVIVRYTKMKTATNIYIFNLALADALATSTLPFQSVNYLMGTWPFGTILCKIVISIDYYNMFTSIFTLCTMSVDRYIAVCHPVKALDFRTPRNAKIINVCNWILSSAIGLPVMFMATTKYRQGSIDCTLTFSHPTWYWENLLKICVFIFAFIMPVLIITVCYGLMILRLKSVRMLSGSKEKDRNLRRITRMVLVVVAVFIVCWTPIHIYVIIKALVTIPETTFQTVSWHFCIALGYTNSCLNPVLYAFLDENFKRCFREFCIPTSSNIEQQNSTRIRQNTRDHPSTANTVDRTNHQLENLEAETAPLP

Structure (SMILES)	Ki [1]	Ki [2]	Ki (Mu-type opioid receptor)	Activity (Mus musculus [3])	Activity (Mus musculus [4])	Activity (Mus musculus [5])	Activity (Mus musculus [8])	further results
CC(=O)N[C@H](Cc1c[nH]c2ccc(C)cc12)C(=O)N[C@@H](Cc1ccccc1)C(=O)NCC(N)=O	> 100000 nM	> 100000 nM	426 nM	–	–	–	–	–
CC(=O)N[C@H](Cc1c[nH]c2ccc(Cl)cc12)C(=O)N[C@@H](Cc1ccccc1)C(=O)NCC(N)=O	–	–	20.8 nM	–	–	–	–	–
CC(=O)N[C@H](Cc1c[nH]c2cc(Cl)ccc12)C(=O)N[C@@H](Cc1ccccc1)C(=O)NCC(N)=O	–	–	> 100000 nM	–	–	–	–	–
O=C1CNC(=O)[C@H](Cc2ccccc2)NC(=O)[C@@H](Cc2c[nH]c3ccccc23)NC(=O)CNC(=O)[C@H](Cc2ccc(O)cc2)N1	> 100000 nM	24 nM	3.6 nM	Non-toxic	Non-toxic	Non-toxic	Non-toxic	metabolised at 3 h [6]: < 10%; MPE (Mus musculus [7]): 22%; MPE (Mus musculus [9]): 32%
CC(=O)N[C@H](Cc1c(C)[nH]c2ccc(Cl)cc12)C(=O)N[C@@H](Cc1ccccc1)C(=O)NCC(N)=O	–	–	> 100000 nM	–	–	–	–	–
CC(=O)N[C@H](Cc1c[nH]c2ccccc12)C(=O)N[C@@H](Cc1ccccc1)C(N)=O (Ac-[dW]-Phe-NH2)	–	–	–	Non-toxic	Non-toxic	Non-toxic	Non-toxic	Activity (Mus musculus [7]): inactive; Activity (Mus musculus [9]): inactive
CC(=O)N[C@H](Cc1c[nH]c2cc(F)ccc12)C(=O)N[C@@H](Cc1ccccc1)C(=O)NCC(N)=O	–	–	5.7 nM	–	–	–	–	–
CC(=O)N[C@H](Cc1c[nH]c2ccc(F)cc12)C(=O)N[C@@H](Cc1ccccc1)C(=O)NCC(N)=O	–	–	> 100000 nM	–	–	–	–	–
CC(=O)N[C@H](Cc1c[nH]c2ccccc12)C(=O)N[C@@H](Cc1ccccc1)C(=O)NCC(N)=O (Ac-[dW]-Phe-Gly-NH2)	–	–	–	Non-toxic	Non-toxic	Non-toxic	Non-toxic	MPE (Mus musculus [7]): 19%; MPE (Mus musculus [9]): 37%
CC(=O)N[C@H](Cc1c[nH]c2ccc(Br)cc12)C(=O)N[C@@H](Cc1ccccc1)C(=O)NCC(N)=O	> 100000 nM	> 100000 nM	114 nM	–	–	–	–	–
CC(=O)N[C@H](Cc1c[nH]c2c(C)cccc12)C(=O)N[C@@H](Cc1ccccc1)C(=O)NCC(N)=O	–	–	> 100000 nM	–	–	–	–	–
CC(=O)N[C@H](Cc1c[nH]c2c(Br)cccc12)C(=O)N[C@@H](Cc1ccccc1)C(=O)NCC(N)=O	> 100000 nM	> 100000 nM	190 nM	–	–	–	–	–
CC(=O)N[C@H](Cc1c[nH]c2ccc([N+](=O)[O-])cc12)C(=O)N[C@@H](Cc1ccccc1)C(=O)NCC(N)=O	> 100000 nM	> 100000 nM	51.9 nM	Non-toxic	Non-toxic	Non-toxic	Non-toxic	Activity (Mus musculus [10]): 25%; metabolised at 3 h [6]: 7%; MPE (Mus musculus [11]): 48%; Activity (Mus musculus [12]): Dose-dependent effect; Activity (Mus musculus [13]): Dose-dependent effect; Activity (Mus musculus [14]): 47%; Activity (Mus musculus [15]): 49%
CC(=O)N[C@H](Cc1c(C)[nH]c2c(Br)cccc12)C(=O)N[C@@H](Cc1ccccc1)C(=O)NCC(N)=O	> 100000 nM	> 100000 nM	4.03 nM	Non-toxic	Non-toxic	Non-toxic	Non-toxic	MPE (Mus musculus [7]): 33%; MPE (Mus musculus [9]): 32%
CC(=O)N[C@H](Cc1c(C)[nH]c2ccccc12)C(=O)N[C@@H](Cc1ccccc1)C(=O)NCC(N)=O	> 100000 nM	> 100000 nM	314 nM	–	–	–	–	–
